Sampled rows, rich in hits. Any-hit rate of the full collection: about 4.8%.
Mot1-301 SUMO: SUMOylation pathway inhibition by Mot1-301 growth rescue. S. cerevisiae Mot1-301 growth rescue, ATP luminescence, 38.5C; percent above DMSO median, 100 means doubled. 1% of 320,000 active. growth rescue, % at 18.8 µM;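 active means every valid replicate shows activation above 250% relative to neutral control wells; inactive means the rest, any valid replicate at or below 250%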;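 further: OY570 slx delta 5 strain wells were the positive control but not used for scaling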
T cruzi repl: T. cruzi replication inhibition. T. cruzi beta-gal in NIH3T3, luminescence, 90 h. inhibition, % (test concentration not listed). 1.4% of 300,000 active;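 active means mean inhibition across valid replicates above about 55%, limit read from the data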;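 further: signal also drops with host cell toxicity which is not excluded here; 0% = plate median of DMSO wells and 100% = zero luminescence signal; higher percent means less beta-gal luminescence so fewer parasites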
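System: mouse NIH/3T3 fibroblasts infected with β-gal-expressing T. cruzi Tulahuen C4 / Input: NIH/3T3 cells, 5,000 per well / Buffer or medium: Low-serum DMEM with 2% FBS / Probe or stimulus: 5000 reporter trypomastigotes per well / Schedule: ≥90 h infection period, 3 h prior cell attachment / Measured by: GalScreen luminescence, 60 min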
Efflux pump mplx: inhibitors of Candida antifungal efflux pumps expressed in yeast. 0.44% of 330,000 active. S. cerevisiae Candida pump triplex, Nile Red efflux. inhibition, % at 10 µM. AID 485275;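 active means plate passing quality check with inhibition over a set limit, or well fluorescence over plate mean plus 4 SD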;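 further: Nile Red retained in pooled yeast measured as flow cytometry median fluorescence; 0% = buffer negative control and 100% = Enniatin B positive control; higher means more Nile Red kept so more efflux inhibition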
Beta apoptosis: blocks beta cell apoptosis; INS-1E cytokine-induced death, ATP luminescence, 48 h; percent of positive-control rescue, neutral wells zero; protection from apoptosis, % (concentration not given with the values); 0.8% of 300,000 active;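 active means Every replicate reaches about 75%, or at least half do and their mean reaches it too, limit read from the data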;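 further: 0% = cytokine-treated negative control wells and 100% = positive control rescue; higher means more ATP so stronger rescue from cytokine killing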
CSC inhib: cancer stem cell inhibition; cancer stem cell-like cells viability, luminescence; inhibition, % at 7.5 µM; 1.1% of 300,000 active; AID 2717; in the data active means inhibition above about 75%; tested in HMLE shEcad cells
WT yeast gro inh: growth inhibition of WT yeast, mitochondrial fusion screen. mitochondrial fusion phenotypic screen, WT strain. inhibition, % at 10 µM. 2.1% of 190,000 active; in the data active means inhibition above about 58%; tested in S. cerevisiae
* = called active by the depositor; ? = inconclusive; . = not tested or not shown.

SMILES	Mot1-301 SUMO	T cruzi repl	Efflux pump mplx	Beta apoptosis	CSC inhib	WT yeast gro inh
CCCOc1ccc(C(F)(F)F)cc1NC(=O)CN1C(=O)C(=O)N(CC)C1=O	-7	.	0	-4	-25	.
O=C(CSCc1cccc(Br)c1)N/N=C/c1ccc2c(c1)OCO2	17	4	0	-1	100*	-1
COC(=O)[C@]1(C)N[C@H](CN(C)C(=O)C2CCCCC2)[C@@H]2C(=O)N(Cc3ccccc3)C(=O)[C@@H]21	.	.	0	.	.	.
O=C(C1CCC(CNc2c(N3CCCCC3)c(=O)c2=O)CC1)N1CCN(c2ccccn2)CC1 (stereo unspecified)	-5	-14	1	10	6	12
CN(C)CCCNc1cn[nH]c(=O)c1Cl	-24	70*	0	-3	-10	-2
Cc1nc2cc(-c3cccc(F)c3)nn2c(C)c1CCC(=O)NC(C)CCc1ccco1 (stereo unspecified)	-20	39	0	.	-8	13
Fc1ccc(Nc2nc(-c3ccncc3)cs2)cc1	44	47	0	-8	7	4
COc1nc(OC)nc(Oc2ccc(Cl)cc2[N+](=O)[O-])n1	3	-9	0	-11	-7	4
COc1ccc(OC)c(-c2cc(C(=O)N3CCc4ccccc4C3)no2)c1	8	7	0	-1	4	62*
COc1cccc(-c2cc3nc(-c4ccccc4)cc(N4CCC5(CC4)OCCO5)n3n2)c1	410	55*	0	6	13	36
CC1CCCN(CCCOc2ccc(Cl)cc2Br)C1 (stereo unspecified)	482*	21	0	1	54	30
CCCc1nnc2n1N=C(c1ccc(C)cc1)CS2	-10	6	0	.	8	.
CC1(C)C(=O)Nc2ccccc2N1C(=O)COC(=O)c1cccnc1	-16	.	0	4	.	.
FC(F)(F)c1nc(N2CCCC2)ncc1-c1nnnn1-c1ccccc1	-8	9	0	21	.	60*
CCN1C(=O)[C@@H]2[C@H](C1=O)[C@@H]1C(=O)Nc3ccccc3C(=O)N1[C@@H]2c1ccc(Br)cc1	-9	6	0	2	-3	.
C=CCc1ccc(O)c(-c2ccc(O)c(CC=C)c2)c1	12	15	0	-7	0	63*
COc1ccc2nc(C)cc(N/N=C/c3ccc(F)cc3)c2c1	-24	61*	0	107*	106*	.
CC(C)=CCCC1(C)C=Cc2c(c(C)cc3c2[nH]c2cc(O)ccc23)O1 (stereo unspecified)	2	30	0	.	93*	.
O=C(OC1CCOC1=O)c1ccc(S(=O)(=O)N2CCCCCC2)cc1 (stereo unspecified)	-11	-38	0	-6	-11	-4
O=C(COc1ccc(Cl)cc1Cl)OCC(=O)N1CCCc2ccccc21	12	-13	0	-4	-6	52
COc1cccc(C(C)NC(=S)NCc2ccc(Cl)cc2)c1 (stereo unspecified)	-25	-12	0	9	10	66*
CCC(CC)c1nnc(NC(=O)c2cc([N+](=O)[O-])ccc2N2CCOCC2)s1	-6	.	0	3	6	.
CCCc1cc(=O)oc2c3c(cc(OCC(=O)NCCCn4ccnc4)c12)OC(C)(C)CC3	412*	49	0	-3	-10	.
COc1ccc(C(F)(F)F)cc1N/C=C/c1nnnn1-c1ccc2ccccc2c1	322	-2	0	5	0	.
CN(C)CCCNC(=O)CCc1ncc(C(F)(F)F)cc1Cl	42	-6	0	-3	-10	0
SMILES	Mot1-301 SUMO	T cruzi repl	Efflux pump mplx	Beta apoptosis	CSC inhib	WT yeast gro inh
O=C(CN(Cc1ccco1)C(=O)CNS(=O)(=O)c1ccc(F)cc1)NCc1ccccc1	298*	9	0	1	.	.
CC(C)c1ccc(OCC(=O)Nc2ccc3oc(=O)ccc3c2)cc1	8	7	0	-3	11	.
CCn1cc(S(=O)(=O)c2ccc(Cl)cc2)c(=O)c2cc(OC)ccc21	38	-2	0	-3	-23	.
CC(C)n1c(SCC(=O)NCc2ccco2)nnc1C1CC1	-5	0	2	2	8	.
Cc1ccc(S(=O)(=O)NCC2CCC(C(=O)NC3CCCCC3)CC2)cc1 (stereo unspecified)	9	3	0	-5	-19	.
Cc1nc(NC2=NCN(C3CCCCC3C)CN2)nc2ccccc12 (stereo unspecified)	.	.	.	.	.	86*
O=C(Oc1ccc(/C=N/NC(=O)c2ccccn2)cc1)c1cccc(Br)c1	-3	-19	0	8	-11	.
C=CCn1c(=N)c(C(=O)NCCCOC)cc2c(=O)n3cc(C)ccc3nc21	-1	-12	0	-5	-7	52
Cc1cc(Cl)c2cc3ccccc3cc2n1	17	-7	0	.	-7	.
O=C(N[C@H]1C/C=C\C[C@@H](CC(=O)N(CCO)Cc2ccccc2)C(=O)NC[C@H](c2ccccc2)OC1=O)OCC1c2ccccc2-c2ccccc21	-14	.	0	10	104*	.
CCOc1ccccc1CNC(=O)C1CCN(c2nnc(C)c3c(C)n(-c4ccc(C)cc4)nc23)CC1	2	57*	0	59	18	.
Oc1[nH]c2ccc(Br)cc2c1N=NC(=S)N1CCOCC1	240	55*	0	108*	?	.
S=C1NC2(CCCCC2)Cc2ccccc21	4	-17	0	-2	2	69*
Cn1c(CC(=O)Nc2ccc(F)cc2)nnc1SCC(=O)Nc1nncs1	12	-1	0	-7	-2	.
Cc1ccc(C)c(N2CCN(C(=O)C3CCCCN3S(=O)(=O)c3ccc(F)cc3)CC2)c1 (stereo unspecified)	-8	22	0	1	5	64*
CCCCC1CCC(C(=O)NCC(c2ccco2)N2CCOCC2)CC1 (stereo unspecified)	17	-2	0	5	-2	.
Cc1ccc(NC(=S)N/N=C/c2c(C)[nH]c3ccccc23)cc1	18	36	0	10	97*	96*
CCSCCc1nnc(NC(=O)Nc2cccc(C(F)(F)F)c2)s1	13	0	0	119*	27	18
CCCN(CCC)CCCNC(=O)CS(=O)Cc1nc(-c2ccc(OC)c(OC)c2)oc1C (stereo unspecified)	13	-15	0	-5	-1	71*
CCCc1[nH]n(-c2nc3ccccc3s2)c(=O)c1C=NCCCOC	-23	11	0	-6	-10	.
NS(=O)(=O)c1ccc(CCNC(=O)CN2CCN(c3cccc(Cl)c3)CC2)cc1	8	4	0	.	0	7
